Source: the EternaBench riboswitch data

Test system: MS2 coat protein
Experiment: apparent Kd, MS2 coat protein; higher = weaker binding; RNA-MaP array; FMN 200 µM where present
How it was run: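 The titrant was SNAP-549-labelled MS2 coat protein, run from 0.7 or 1.5 nM in doubling steps to 3 µM. It was applied to designs transcribed by stalled E. coli RNA polymerase on Illumina sequencing-chip clusters, without ligand first and then with constant ligand, in 100 mM Tris-HCl pH 7.5, 80 mM KCl, 4 mM MgCl2, BSA, DTT, yeast tRNA and Tween-20. The apparent Kd is the median of filtered per-cluster binding-curve fits, with green signal normalised to red-channel RNA signal and control-cluster median Fmax.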

[1] = designed as: OFF switch for flavin mononucleotide, no ligand
[2] = ligand present: flavin mononucleotide, designed as: OFF switch for flavin mononucleotide
[3] = designed as: ON switch for flavin mononucleotide, no ligand
[4] = ligand present: flavin mononucleotide, designed as: ON switch for flavin mononucleotide

Sequence	apparent Kd [1]	apparent Kd [2]	apparent Kd [3]	apparent Kd [4]
CCUUUGAAGAUCCUAAAUUUCGACAUGAGGAUCACCCAUGUGCAGGAUAUCGUGCCAGUGAUGUGCGAGAAGGGCAGUCUCUGC	64.6 nM	73.9 nM	–	–
GGGCUGUCAGGAUAUUGAUCGUGAUCGGAAAUGAUCGUGAUCGAGAAGGGACAUGAGGAUCACCCAUGUGGCCC	30.8 nM	33 nM	–	–
CGCCCGUAAGGAUAUACAUGAGGAUCACCCAUGUCGGUAACCGAAGGGCGAUACCUUUGUAGAAGGUACUGCGU	14.8 nM	13.7 nM	–	–
UUUGCAUUCCGAGGAUAUUCAUUUAUUGUCUUCACAUGAGGAUCACCCAUGUGGCGCUUGCGCCGGGAGAAGGCGGUUUGCUUU	–	–	21.7 nM	24.9 nM
GGUACUCAAAGAGUACCAAUACGAACAUGAGGAUCACCCAUGUAGGAUAUGCUACUCAAAGAGUAGCAGAAGGACAUGUCCCUA	13.1 nM	35.2 nM	–	–
GAAUAGAAAGAUUAAUAUGAUUACAUGAGGAUCACCCAUGUAUAGGAUAUCGACGUCAAUGACGUCGAGAAGGAUACAUAAUAA	14.5 nM	26.1 nM	–	–
UUAGAAAGGUUAGGAUAUUAAUUAUUGUAUAGUAUGAUCUACAUGAGGAUCACCCAUGUUAAAUAUAAGAAGGAACGUUAGAUU	57.1 nM	54.8 nM	–	–
UCGAACGGAAACAAAGUAAAUAGACAUGAGGAUCACCCAUGUAAGGAUAUGCCUACUAAAAGUAGGCAGAAGGUACGCGUUCGA	16.5 nM	20.7 nM	–	–
GGAUGACAAAGUCAUCCUAUUCGAACAUGAGGAUCACCCAUGUAGGAUAUGCUACUCAAAGAGUAGCAGAAGGACAUGUGCUUU	37.6 nM	165 nM	–	–
GUUGCUAUCGGAGGAUAUUCAUACCGGAAACGGACAUGAGGAUCACCCAUGUGGCGAAAGCCAUGGGAGAAGGCCGAUAGCAAC	–	–	1350 nM	138 nM
AUCGUUAACGAAGGAUAUGGUUACAUGAGGAUCACCCAUGUAUUUUUUGUGAUCUUGUUUAAGUUCCAGAAGGUCGUUAACGUA	551 nM	710 nM	–	–
GACAGCGACACAGGAUAUGUCAAUUUUACAUGAGGAUCACCCAUGUCCGAAGCAGAAGGGUGAUCGCGCGCAAACUAAGCCAUG	–	–	80.5 nM	70.5 nM
AAGAUGUUAGGAUAUGCUGCUCGUCACAAAAGUGAUGAGUAGCAGAAGGAACAUGAGGAUCACCCAUGUAAAGA	31 nM	55.3 nM	–	–
GACGUUGGAGGAUAUACACGAGUGCUCAGUUGGCCCGGUCGACAUGAGGAUCACCCAUGUAGAAGGCCGACACU	17.6 nM	22.8 nM	–	–
AAUCCACAUGAGGAUCACCCAUGUCAGGAUAUGAACGGUCUGGCACCGUGGGUUCCUGUUGACCGUCAGAAGGGACAAGGGCCC	5.69 nM	7.72 nM	–	–
GAAUACCUAGGAUAUACAUGAGGAUCACCCAUGUUAAUAUUUGCAUAUUCAUCCUCUGGUAGAAGGAGGAAACU	16.1 nM	14.6 nM	–	–
CUAUUUAAGCAGAAGGCGUGGGAGAGAUUCACACGAGGAUAUGCGAUAACGGCGUAUGACAUGAGGAUCACCCAUGUACGUGCG	–	–	5.83 nM	4.91 nM
GAUGACAUGAGGAUCACCCAUGUGAUGGUUUGAGGUGGUUACAGAAGGGACGUAUAGUGGUGUGGUCAGGAUAUGUAGAAUCCU	–	–	125 nM	50.9 nM
GCACUGGCAGGAUAUACAUGAGGAUCACCCAUGUGACCCUUGAAGUACUCGCGUACUCGUAGAAGGGCCUGUGC	102 nM	520 nM	–	–
UUUUUUCCUCAUGUACAUGAGGAACAUGAGGAUCACCCAUGUAGAAGGAUUUCCCUUAAAUUAAGAUAGGAUAUACAUAUAUUU	87 nM	70.5 nM	–	–
AGAGAGUGACAGAAGGGCAAGCUCGAUUGCGGAGAACGCGAUCGAGCUUGCAGGAUAUGUUGAACAUGAGGAUCACCCAUGUCA	–	–	7.98 nM	6.94 nM
CCUUUGUCAGGAUAUCAGAACACGCCCGUAGGGAGUGCAAAUGAGAAGGGACAUGAGGAUCACCCAUGUACAGA	33.2 nM	114 nM	–	–
CAGCUUUACGAGGAUAUGGAAGGAGUCAACUUGCCAGAAGGUGUAACAUGAGGAUCACCCAUGUGGCCCGUGAC	66.1 nM	69.4 nM	–	–
GUCGAGUGAGGAUAUGGUGAGUAGUGCCAGAGCGCUGCUCACCAGAAGGCACAUGAGGAUCACCCAUGUAUGUC	12.9 nM	20.8 nM	–	–
AAGAAACAUGAGGAUCACCCAUGUGAGGAUAUGAGCAAGAAAAGAAAAGAAAGAAGAAUCAGAAGGCACAAAGG	39.6 nM	75.7 nM	–	–
GGUGCGUUUGUGAGGAUAUGCUGGUCCUUGGAUCAGCAGAAGGCACAUGAGGAUCACCCAUGUGGUGUCCCUCC	168 nM	291 nM	–	–
GGAUGUCAAAGACAUCCUAAACGAACAUGAGGAUCACCCAUGUAGGAUAUGCUACUCAAAGAGUAGCAGAAGGACAUGUGCCUU	35 nM	238 nM	–	–
AUUAUUUAUAGUUAUUGGUAUUUUACAGAAGGUGAAAGUGUCACAUGAGGAUCACCCAUGUUCUUCAAGGAUAUGUUGUUAUAC	–	–	64.2 nM	11.6 nM

Sequence	apparent Kd [1]	apparent Kd [2]	apparent Kd [3]	apparent Kd [4]
UUUAAGUCAGGAUAUCGUUAAUUUAAUAAAUUAUUUUAAUUCGAGAAGGGACAUGAGGAUCACCCAUGUAAUUU	33.2 nM	48.6 nM	–	–
GACAGACAUGAGGAUCACCCAUGUGAAAACGUACAAGGAUAUGUGUGGAAACCGUACUAUACAGAAGGUGUCUGUC	–	–	94.5 nM	87 nM
UAUAUAUAGUAAGGAUAUGUAAUUAUUUUAUGAACAGAAGGUACUGACAUGAGGAUCACCCAUGUUUUAGUGUGGGCAUGUAGA	82.9 nM	119 nM	–	–
GCGAUUGCGUAGAAGGUACUAUAAAAUACACUGUAAGGAUAUACAAACAUGAGGAUCACCCAUGUAAAUGGAAUUUGCAAUCGC	–	–	7.8 nM	6.43 nM
AGCAUGUUUACAUGAGGAUCACCCAUGUUUAUUUAGGAUUUCAGAAGGUACAAUUUGUGUUAGAGUAAGGAUAUGAUAUAUGCG	–	–	12 nM	8.48 nM
AGGUCAACCACAGGAUAUGGCUAGCAUAGCUAGCCAGAAGGGUGGUCAUAUCCAUGUAAAUACAUGAGGAUCACCCAUGUAUCC	–	–	209 nM	79.8 nM
CCGGAAAUGUAGGAUAUAGGAGUCGAUAGACACCUAGAAGGGCAUACAUGAGGAUCACCCAUGUGUCCUACCGG	13.7 nM	15.8 nM	–	–
UCUGGUCAAGGAUAUGCGUAAUGUGUUACGGCACGAGGUCUACAUGAGGAUCACCCAUGUAGAAGGUGAUCAGA	18 nM	17.9 nM	–	–
AUGCUUCACACAGGAUAUACAUGAGGAUCACCCAUGUGUCCUCCGUAAUUGACACCAAUUACGCUGUAGAAGGGUGUGAAGCAU	258 nM	188 nM	–	–
AAAAUCUAUUGAGGAUAUUCAUACACUACGUACGGAGAAGGCAAACAAUCAUGAGGACAUGAGGAUCACCCAUGUUGUGACCAU	–	–	17.6 nM	10.6 nM
GUCCUCUCUGAGGAUAUUAUCUGGUCCGAUUGAUAAGAAGGCAGUACAUGAGGAUCACCCAUGUGGGUCGUCUG	53.5 nM	77.7 nM	–	–
UGGUCAUGAUCAGGAUAUUAACAUGGGCUACAUUAAGAAGGGAUAGUGAGAUGCGAACGGAGCGACAUGAGGAUCACCCAUGUA	–	–	39.2 nM	25.5 nM
CUGCUAAUAGGAUAUGCUAGGGAGGCUUCACGUUAGCAGGAACAUGAGGAUCACCCAUGUAGAAGGAUUGUAGA	30.2 nM	21.2 nM	–	–
AACGAUCUAGGAUAUACAUGAGGAUCACCCAUGUAAGAGCUCAAACCGAGCUCCCUCUGUAGAAGGAGGUCAAA	54.5 nM	45.9 nM	–	–
AUAAUGUGAGGAUAUCAGUAGUAUUGCUUCGGCAAUACUACUGAGAAGGCACAUGAGGAUCACCCAUGUGAUCA	1380 nM	32.8 nM	–	–
UAUUAAUACGAAGGAUAUGGUUACAUGAGGAUCACCCAUGUAUGUAUAUUGAUCUAGUUUUUUAACCAGAAGGUCGUGAGUAAA	30.6 nM	48.6 nM	–	–
CUAAAUUAGUAGAAGGACGGAGAGUAAGAAGUCGUAGGAUAUACAUAAGACAUGAGGAUCACCCAUGUGUGUAUGUUGGGUAUG	6.54 nM	6.65 nM	–	–
AAUGAGCGAGGAUAUGCAACUGUAUGACCUACGUGUGCCAGACAUGAGGAUCACCCAUGUAGAAGGUGCUUUCC	59.7 nM	51.3 nM	–	–
CGAUAUUAUGCAGGAUAUCUCCCUUGAAUGCGGAGAGAAGGGCAUAGGGAGACAUACGCCUUAUUACAUGAGGAUCACCCAUGU	9.4 nM	8.29 nM	–	–
GGUCGUCACAUAUACAUGAGGAUCACCCAUGUCAAAAGACAUGAGGAUAUGGAUCCUAAUUGGAUCCAGAAGGCAUGGACGACC	–	–	986 nM	47.3 nM
AUUAUUAAUGCAGGAUAUGAUUAACAUGAGGAUCACCCAUGUGGUGUUGUGAGUAAGGAGAGUGAUCAGAAGGGCAUUUUUUUU	–	–	493 nM	695 nM
ACUAGAUGAGGAUAUACACAUUUUAGUGUUCCUCUAGAUUAACAUGAGGAUCACCCAUGUAGAAGGCAUCAUUA	59.7 nM	218 nM	–	–
GGAUGACAAAGUCAUCCUUAACGAACAUGAGGAUCACCCAUGUAGGAUAUGCAACUCAAAGAGUUGCAGAAGGACAUGUGCCUU	35.9 nM	238 nM	–	–
GUAAAUCAUGUAGGAUAUGCAUGGCGAAGCUACGCAGAAGGACAUGAGGAUCACCCAUGUCUGUCCGUCUGGAUACAGACGGAC	24.6 nM	195 nM	–	–
CAGGUAGACUGAGGAUAUACAAUAAACAGCUAGUCUAUCUAGCUGCCGACAUGAGGAUCACCCAUGUAGAAGGCAGUCUGCCUG	18.5 nM	40 nM	–	–
AAUACAUGAGGAUCACCCAUGUUAUGUUCAAACAAUAUGAGUGAGGAUAUACUGAGUUAGUUAUGGUAGAAGGCACUGGGUUCA	–	–	56.3 nM	36.2 nM
GGAUCGUAAGGAUAUACAUGAGGAUCACCCAUGUGGAUCUAACGGGUCGCCAAGUCGUGUAGAAGGUGCCGUCU	22.7 nM	20.6 nM	–	–
